Source: PubChem BioAssay
Only some compounds are listed: those with a hit (about 2.2% of all), similar ones and a draw of the others.
Neddylation inh: inhibitors of cullin neddylation, primary screen, biochemical, TR-FRET, uHTS, NAE and Ubc12 | NEDD8-conjugating enzyme Ubc12 (Homo sapiens) + NEDD8-activating enzyme E1 regulatory … | calls only at 25 µM | actives 0.58% (n = 360,000); in the data active = inhibition above about 36%
Tn7 DDE FP: inhibitors of Tn7 peptide binding to fibrin DD(E), primary screen, biochemical, fluorescence polarization, human fibrin, Tn7 probe. Fibrinogen beta chain (Homo sapiens), P02675. FP displacement of FITC-Tn7 peptide from fibrin DD(E); 0% = median of compound wells per plate. inhibition, % at 8.3 µM. actives 0.13% (n = 370,000). AID 720508, 2013;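 active = inhibition above the mean of compounds falling within the control limits plus 3 SD of them, cut at about 14% in these data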
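system = human fibrin DD(E) protein | quantity = DD(E) 2 µM final | medium = Tris/NaCl/CaCl2 buffer, pH 7.8 | also added = labelled Tn7 tracer, 0.1 µM | compound dosing = single point at 8.3 µM | timing = compound with protein 10 min, then 3 h after probe, room temperature | signal = FP measurement | benchmarks = Aha-Tn7 high control | repeats = one replicate per compound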
DDE Tn6 FP inh: inhibitors of Tn6 peptide binding to fibrin DD(E), primary screen, biochemical, fluorescence polarization, human fibrin, Tn6 probe; Fibrinogen beta chain (Homo sapiens), P02675; Fibrin DD(E) TRITC-Tn6 fluorescence polarization displacement; inhibition, % at 8.3 µM; actives 0.21% (n = 370,000);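 active = inhibition above a per-campaign cutoff: mean of compounds within control limits plus 3 SD, cut at about 15% in these data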
MT1-MMP act inh: blockers of MT1-MMP proenzyme processing, primary screen, HT1080 RFP-PRO-GFP cells, GFP/RFP fluorescence. GFP/RFP ratio fluorescence, overnight; percent of plate control window, DMSO zero. GFP/RFP ratio change, % at 20 µM. actives 0.061% (n = 360,000). AID 651647, 2012;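 active = GFP/RFP ratio change of at least 30% with cell ATP level not reduced by more than half and red fluorescence within 50% of control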
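Assay system – RFP-PRO-GFP reporter HT1080 cells · Compound dosing – single dose of 20 µM compound, 1% DMSO final · Incubation – overnight compound exposure at 37 °C · Measure – GFP/RFP fluorescence ratio · Benchmarks – DMSO wells and RFP-L50D-GFP cells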
SKN-1 inh: suppressors of acrylamide-induced Pgst-4::GFP reporter in worms, primary screen, SKN-1 inhibitor project, whole organism, uHTS, GFP/RFP fluorescence ratio, strain VP596 | C. elegans VP596 Pgst-4::GFP/RFP ratio, 24 h | inhibition, % at 21.8 µM | actives 0.49% (n = 360,000) | AID 624304, 2012;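 active = interference check ratio from 0.5 to 1.5 plus GFP to RFP signal ratio inhibition reaching or exceeding a fixed threshold, cut at about 30% in these data, passing the limit was not always enough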
proKLK7 act: proKLK7 zymogen activators, primary screen, biochemical, fluorescence intensity. actives 0.9% (n = 370,000). Kallikrein-7 (Homo sapiens), P49862. purified proKLK7, EDANS-DABCYL substrate fluorescence; 100% is mature enzyme control, 0% vehicle. activation, % at 7 µM;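 active = activation above the mean of all tested compounds plus 3 SD, computed per campaign excluding outliers beyond control limits, cut at about 13% in these data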
Target sequence (P49862 whole entry, looked up): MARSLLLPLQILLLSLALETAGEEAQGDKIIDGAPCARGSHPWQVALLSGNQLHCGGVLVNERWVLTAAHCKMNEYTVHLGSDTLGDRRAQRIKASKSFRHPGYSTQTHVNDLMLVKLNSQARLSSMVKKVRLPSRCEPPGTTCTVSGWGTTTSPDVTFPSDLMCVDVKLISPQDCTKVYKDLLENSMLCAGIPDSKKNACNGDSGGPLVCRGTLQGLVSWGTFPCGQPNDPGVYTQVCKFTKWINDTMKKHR
Of the large screens only hits and unclear results are named; the others gave an inactive call.

CCCCn1c(SCC(N)=O)nc2ccc(N3CCOCC3)cc2c1=O	proKLK7 act 16 (not shown: Neddylation inh)
CC1=NN(c2ccccc2)C(=O)/C1=C\C=C1/N(C)c2ccccc2C1(C)C	SKN-1 inh 47
c1ccc(-c2csc(-c3cccnc3)n2)cc1	SKN-1 inh 42
COc1ccc(C2Nc3ccccc3C(=O)N2NS(=O)(=O)c2ccc(C)cc2)c(OC)c1 (stereo unspecified)	none (not shown: Neddylation inh)
Nc1ccc(N=Nc2ccccc2)c2ccccc12	none
FCCCOc1ccc(-c2ccnc3ncnn23)cc1	none (not shown: Neddylation inh)
N/C(=N\OC(=O)c1ccc(Cl)cc1Cl)c1ccccn1	SKN-1 inh 52
Cc1cc([N+](=O)[O-])ccc1NCc1ccccc1	SKN-1 inh 37 (no result: Tn7 DDE FP, DDE Tn6 FP inh, proKLK7 act)
CC1=C(C(=O)c2ccccc2)C(c2cn(-c3ccccc3)nc2-c2ccc(Cl)cc2)NC(=S)N1 (stereo unspecified)	SKN-1 inh 37.7
O=C(Nc1nc2ccccc2s1)c1ccccc1	SKN-1 inh 65.0
Cc1cc(C)c(NC(=O)CS(=O)CC(=O)Nc2ccc(N3CCOCC3)cc2)c(C)c1 (stereo unspecified)	SKN-1 inh 35
CC(=O)Nc1ccc2ccccc2c1	none (no result: Tn7 DDE FP, DDE Tn6 FP inh, proKLK7 act)
CC1=NN(c2ccccc2)C(=O)/C1=C\C=C1\N(C)c2ccccc2C1(C)C	SKN-1 inh 38
CCOC(=O)c1c(NC(=O)COC(=O)c2ccccn2)sc(C(=O)N(C)C)c1C	none
S=c1[nH]nc(-c2n[nH]c3c2CCC3)n1/N=C/C=C/c1ccco1	Neddylation inh active
N/C(=N\OC(=O)c1cc(Br)ccc1Cl)c1ccccn1	SKN-1 inh 47
COc1ccc(-c2cc(C(=O)Nc3cc(C)n(Cc4ccc(Cl)cc4)n3)no2)cc1OC	Neddylation inh active (no result: Tn7 DDE FP, DDE Tn6 FP inh, proKLK7 act)
COc1ccc(Cn2nnnc2CN(Cc2cc3ccc(C)cc3[nH]c2=O)C2CCCC2)cc1	proKLK7 act 15
CCCCCCCCCCCCCCCC[N+](C)(C)CCl	SKN-1 inh 38
C#CCOCCOCCOCCNc1nc(N2CCN(C(=O)Cn3cc(CCO)nn3)CC2)nc(N2CCN(C(=O)[C@H](C(C)C)n3cc(CCO)nn3)CC2)n1	none
Cc1ccccc1CN1CCCCC(NC(=O)c2ccc(F)c(F)c2)C1=O (stereo unspecified)	none (no result: Neddylation inh, MT1-MMP act inh, SKN-1 inh)
CCOC(=O)C1CCN(S(=O)(=O)c2c(C)[nH]c(C)c2C(=O)N2CCCC2)CC1	none
c1ccc(-c2nc(-c3cccnc3)cs2)cc1	none
COCCCn1c(C(=O)N2CC(C)OC(C)C2)cc2c(=O)n3cccc(C)c3nc21 (stereo unspecified)	none (not shown: Neddylation inh, Tn7 DDE FP, DDE Tn6 FP inh, proKLK7 act)
CCn1c(NCc2ccc(N(C)C)cc2)nc2ccccc21	none
C/C(=N\N1C(C)CCCC1C)c1ccccc1O (stereo unspecified)	none
COc1ccccc1/C=C/c1nc(S(=O)(=O)c2ccccc2)c(NCCN(C)C)o1	Neddylation inh active
NC1(C#Cc2ccc3oc(=O)c(-n4cc(-c5ccsc5)nn4)cc3c2)CCCCC1	none
Cc1ccc(/C=C2/SC(=Nc3ccc(F)cc3)NC2=O)s1	SKN-1 inh 40.2
C/C(=N\NC(=O)c1nnn(-c2nonc2N)c1CN(C)c1ccccc1)c1ccccc1O	none (not shown: Neddylation inh)
COc1cc2cnc(C3=CCCCC3)cc2cc1OC	none
O=[N+]([O-])c1ccc(Nc2ccc(Cl)cc2)nc1	SKN-1 inh 39.0
Cn1/c(=N/N=C/c2ccc(Cl)c([N+](=O)[O-])c2)sc2ccccc21	none
CC(C)Cn1c(N)c(C(=O)CSc2nnnn2-c2ccc(Cl)cc2)c(=O)n(C)c1=O	none
COc1cc2ncnc(NCc3ccccc3Cl)c2cc1OC	none
CN1CCN(/N=C/c2ccc(OCc3ccccc3)cc2)CC1	SKN-1 inh 50
CCCc1cc(=O)oc2cc(OCC(=O)Nc3ccccn3)ccc12	none
O=C1c2cc(S(=O)(=O)NCCO)ccc2-c2ccc(S(=O)(=O)NCCO)cc21	none
COc1cccc(N=c2oc3ccccc3cc2-c2nc3ccccc3[nH]2)c1	Neddylation inh active
COCCN(C(=O)/C=C/c1ccccc1)c1c(N)n(Cc2ccccc2)c(=O)[nH]c1=O	SKN-1 inh 52
CC(C)(CNC(=O)c1sc2cc(Cl)ccc2c1Cl)N1CCOCC1	none
CCCCOc1ccc(C(=O)OC2CC(C)N(C)CC2C)cc1 (stereo unspecified)	SKN-1 inh 42
CCN=C1S/C(=C\c2ccc(-c3cccc(C(=O)O)c3)o2)C(=O)N1CC	Neddylation inh active (no result: Tn7 DDE FP, DDE Tn6 FP inh, proKLK7 act)
COc1cccc(-c2nn(-c3ccccc3)cc2C(=O)Nc2nccs2)c1	none
CCCNc1c(F)c(F)c2c(C)c3ccccc3nc2c1F	SKN-1 inh 39
Brc1ccc(-c2nc(-c3ccccc3)no2)o1	SKN-1 inh 79
CCOc1cccc(CNc2ccc(O)cc2)c1OCc1ccccc1Cl	DDE Tn6 FP inh 16
Cc1ccccc1NC(=O)COc1ccc2c(c1)OC(C)(C)CC2=O	none
Cc1cccn2c(=O)c3cc(C(=O)NC4CCCCC4)c(=N)n(Cc4ccc(F)cc4)c3nc12	none (not shown: Neddylation inh)
CC1CCCCN1S(=O)(=O)c1ccc(C(=O)Nc2sccc2C(N)=O)cc1 (stereo unspecified)	SKN-1 inh 40
CC(=O)NC(Cc1cccc(C)c1)C(=O)NC1CCN(c2ncccc2[N+](=O)[O-])CC1 (stereo unspecified)	none
Nc1ccccc1C(=O)NNC(=O)C(=O)/C=C(\O)c1ccccc1	Neddylation inh active
CC1(C)C=C(c2ccc(C(=O)O)s2)CC(C)(C)N1	none
Cc1ccc(N2C(=O)C3C4C=CC(C4)C3C2=O)cc1 (stereo unspecified)	none
CC(OC(=O)/C(C#N)=C/c1ccc(N(C)C)cc1)C(=O)N(C)c1ccccc1 (stereo unspecified)	SKN-1 inh 46
CCn1c(C)c(C)c2cc(C(=O)N3CCc4ccccc4C3)ccc21	SKN-1 inh 42
Brc1ccc(-c2csc(-c3ccncc3)n2)cc1	SKN-1 inh 40
N#Cc1cncc(C#Cc2ccccc2)c1	SKN-1 inh 61
O=C(Nc1ccc(OC(F)F)c(Cl)c1)c1cccc(OC(F)F)c1	SKN-1 inh 44 (no result: Tn7 DDE FP, DDE Tn6 FP inh, proKLK7 act)
CC1COCC(C)N1C1=C(Cl)C(=O)c2ccccc2C1=O (stereo unspecified)	none
COc1cccc(NC(=O)CSc2nnc(C)s2)c1	none
COc1ccc(-n2nnnc2SCC(=O)N2CCN(C(=O)c3ccco3)CC2)cc1OC	none
